{
  "source": "paper PMC3419923",
  "about": "(The EMBO Journal, 2012)",
  "test_system": "PepTSt",
  "assay": "Kinetics of proton-driven glycylsarcosine uptake in PepTSt proteoliposomes",
  "format": "biochemical, Streptococcus thermophilus",
  "details": "proton-driven proteoliposome uptake, pH 6.5",
  "procedure,_shortened": "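PepTSt proteoliposomes (1:40 protein:lipid, extruded 400 nm) loaded with 20 mM KPi pH 6.50, 100 mM K acetate, 2 mM MgSO4. Diluted 1:50 into 20 mM NaPIPES […], 2 mM MgSO4, 10 μM valinomycin, giving an inside-negative potential that drives H+/peptide uptake. 3H peptide added at varying concentrations, 25°C. Quenched with ice-cold LiCl, filtered, counted, and converted to molar amounts via standard curves.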",
  "data": [
    {"substance": "glycylsarcosine", "values": [
      {"measurement": "maximal rate of uptake, Vmax", "result": 631, "unit": "nmol min^−1 mg^−1 PepTSt"}
    ]}
  ]
}
